Source: article PMC3032042 (Chemico-biological interactions, 2010)
Entries after “also recorded” stand apart in the source; their conditions may differ. Like-named read-outs stand apart in the source and are kept apart here.

Assays:
[1] = target: T1, rSULT1A1 (Rattus norvegicus, UniProt P17988); test: Binding of TNP-AMP and PAP to rSULT1A1
Procedure, shortened: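 Recombinant rat enzyme (expressed in E. coli BL21(DE3), purified on PAP-agarose) at 0.34 µM in potassium phosphate pH 7.0, 37 °C, in a quartz cuvette. Titrated with TNP-AMP and the fluorescence increase recorded (ex 435/em 545 nm). PAP titration then displaced TNP-AMP, and the fluorescence decrease was recorded. Kd from a single-site binding fit corrected for non-specific binding.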

[2] = target: rSULT1A1-PAP complex (Rattus norvegicus, UniProt P17988); test: Kd of OHPCBs with the rSULT1A1-PAP complex by displacement of ANS; format: binding
Procedure, shortened: (§1)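 DTT-free recombinant rat enzyme pretreated with 1 mM GSH or GSSG for 1 h at 25 °C under argon. Enzyme at 0.34 µM in 0.25 M potassium phosphate pH 7.0, held 2 min at 37 °C under argon. ANS added (10 µM final), then 0.27 mM PAP to form the complex, then titrated with test compound in ethanol. Read at ex 380/em 465 nm. Duplicates; one-site fit corrected for non-specific ANS binding.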

[3] = target: T1, rSULT1A1; details: cited from earlier work; for IC50: rSULT1A1 with all cysteines in the thiol form, 2-naphthol as the substrate; for inhibitor status with rSULT1A1: standard assay conditions, reduced rSULT1A1
[4] = target: T1, rSULT1A1; test: Kd of OHPCBs with rSULT1A1 by displacement of ANS; format: binding
Procedure, shortened: as §1, with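 “Recombinant” for “DTT-free recombinant”, “enzyme (E. coli-expressed, PAP-agarose purified), DTT removed by gel filtration,” for “enzyme”, “then” for “then 0.27 mM PAP to form the complex, then”, “Fluorescence” for “Read at”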

[5] = target: T1, rSULT1A1; details: GSSG-pretreated enzyme; cited from earlier work
[6] = target: T1, rSULT1A1; test: Sulfation of OHPCBs catalyzed by rSULT1A1; format: biochemical; details: standard assay conditions (reduced enzyme)
Procedure, shortened: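 Rat SULT1A1 expressed in E. coli BL21(DE3) from pET-3c and purified on PAP-agarose affinity column. Reaction at 37 °C: 0.25 M potassium phosphate pH 7.0, 200 µM PAPS, 7.5 mM 2-mercaptoethanol, 10 µM test compound added in acetone (3.3% v/v final). Started with 0.75 µg enzyme, stopped with methanol after 6 min. Sulfation rate from HPLC of substrate-dependent PAP formation.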

[7] = read-out: Kd values for OHPCBs with rSULT1A1, With 0.27 mM PAP, GSH, enzyme pretreated with 1 mM GSH, pH 7.0, 37 °C
[8] = read-out: Kd values for OHPCBs with rSULT1A1, With 0.27 mM PAP, GSSG, enzyme pretreated with 1 mM GSSG, pH 7.0, 37 °C
[9] = read-out: Kd values for OHPCBs with rSULT1A1, Without PAP, GSH, enzyme pretreated with 1 mM GSH, pH 7.0, 37 °C
[10] = read-out: Kd values for OHPCBs with rSULT1A1, Without PAP, GSSG, enzyme pretreated with 1 mM GSSG, pH 7.0, 37 °C

T1 sequence (P17988 whole entry): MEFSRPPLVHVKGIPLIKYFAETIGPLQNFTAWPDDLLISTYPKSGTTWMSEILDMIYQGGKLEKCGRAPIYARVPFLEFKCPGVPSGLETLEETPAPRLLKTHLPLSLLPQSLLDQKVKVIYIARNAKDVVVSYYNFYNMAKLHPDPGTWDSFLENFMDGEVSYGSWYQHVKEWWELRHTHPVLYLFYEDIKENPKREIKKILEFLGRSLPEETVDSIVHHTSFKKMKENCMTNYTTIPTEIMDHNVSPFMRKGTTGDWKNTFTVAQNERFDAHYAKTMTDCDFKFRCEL
Chain of rSULT1A1-PAP complex (P17988 whole entry, one chain of several): as the sequence (P17988 whole entry) above

Molecule | Kd ([1]; read-out: Kd of TNP-AMP binding to rSULT1A1, 0.34 µM rSULT1A1, potassium phosphate buffer pH 7.0, 37°C, fluorescence at 545 nm) [µM] | Kd [2, 7] [µM] | Kd [2, 8] [µM] | IC50 [3] [µM] | Kd [4, 9] [µM] | Kd [4, 10] [µM] | substrate status with GSSG-pretreated (oxidized) rSULT1A1 [5] | inhibitor status with rSULT1A1 [3] | substrate status with rSULT1A1 [6] | Kd ([1]; Kd of PAP displacing TNP-AMP bound to rSULT1A1, 0.34 µM rSULT1A1, pH 7.0, 37°C, Figure 4B) [µM]
2'-(or-3')-O-(trinitrophenyl)adenosine 5'-monophosphate [TNP-AMP] | 6.5 |  |  |  |  |  |  |  |  | 
Oc1c(Cl)cc(-c2ccccc2)cc1Cl [4-OH PCB 14] |  | 0.4 ± 0.05 | 0.29 ± 0.04 | 0.27 | 0.26 ± 0.03 | 0.22 ± 0.02 | converted from inhibitors to substrates |  |  | 
Oc1c(Cl)cc(-c2ccccc2Cl)cc1Cl [4-OH PCB 34] |  | 0.49 | 0.54 ± 0.01 | 0.34 | 0.37 ± 0.01 | 0.23 ± 0.01 | non-substrates for GSSG-pretreated enzyme | inhibitors of the enzyme |  | 
Oc1ccc(-c2ccccc2Cl)cc1Cl [4’-OH PCB 6] |  | 0.88 ± 0.03 | 0.72 ± 0.01 | 23 | 0.66 ± 0.2 | 0.5 ± 0.1 | converted from inhibitors to substrates |  |  | 
Oc1ccc(-c2cc(Cl)ccc2Cl)cc1 [4’-OH PCB 9] |  | 3.1 ± 1.5 | 3.3 ± 0.1 |  | 12 ± 4 | 7.1 ± 1.3 |  |  | substrates for rSULT1A1 | 
Oc1ccc(-c2ccc(Cl)c(Cl)c2)cc1 [4’-OH PCB 12] |  | 3.1 ± 0.01 | 4.6 ± 1.2 |  | 4 ± 0.8 | 2.5 ± 0.7 |  |  | substrates for rSULT1A1 | 
Oc1ccc(-c2ccc(Cl)cc2Cl)cc1Cl [4’-OH PCB 25] |  |  |  |  |  |  |  | the weakest inhibitor |  | 
Oc1ccc(-c2ccc(Cl)c(Cl)c2)c(Cl)c1 [4’-OH PCB 33] |  | 2 ± 0.01 | 2.4 ± 0.04 | 26 | 2 ± 0.1 | 2.5 ± 0.4 | converted from inhibitors to substrates; also recorded: substrates for oxidized rSULT1A1 | relatively weak inhibitors |  | 
Oc1ccc(-c2ccc(Cl)c(Cl)c2)cc1Cl [4’-OH PCB 35] |  | 1.6 ± 0.1 | 1.7 ± 0.1 |  | 3.6 ± 0.9 | 1.6 ± 0.4 |  |  | substrates for rSULT1A1; also recorded: the weakest substrate | 
Oc1ccc(-c2cc(Cl)cc(Cl)c2)cc1Cl [4’-OH PCB 36] |  |  |  |  |  |  | substrates for oxidized rSULT1A1 | relatively weak inhibitors |  | 
Oc1c(Cl)cc(-c2ccc(Cl)cc2Cl)cc1Cl [4’-OH PCB 68] |  | 0.47 ± 0.02 | 0.4 ± 0.04 | 0.85 | 0.67 ± 0.1 | 0.53 ± 0.1 | non-substrates for GSSG-pretreated enzyme | inhibitors of the enzyme |  | 
Oc1ccc(Cl)cc1-c1ccc(Cl)c(Cl)c1 [6’-OH PCB 35] |  | 3.7 ± 0.01 | 3.6 ± 1.3 |  | 65 ± 32 | 117 ± 36 |  |  | substrates for rSULT1A1 | 
Nc1ncnc2c1ncn2[C@@H]1O[C@H](COP(=O)(O)O)[C@@H](OP(=O)(O)O)[C@H]1O [PAP, Adenosine 3’,5’-diphosphate] |  |  |  |  |  |  |  |  |  | 2.6
